TRPC4 potent: allosterically enhances the mouse TRPC4 cation channel | HEK293 TRPC4beta/mu-opioid, DAMGO EC20, Fluo-4 Ca2+ flux; active compounds read high | 310,000 compounds, 0.42% hits | AID 2227 | B-score at 10 µM | Q9QUQ5;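 active means B-score of calcium response area above 5 SD of library B-scores, with initial fluorescence ratio within 5 SD of library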
Target sequence (Q9QUQ5 whole entry, looked up): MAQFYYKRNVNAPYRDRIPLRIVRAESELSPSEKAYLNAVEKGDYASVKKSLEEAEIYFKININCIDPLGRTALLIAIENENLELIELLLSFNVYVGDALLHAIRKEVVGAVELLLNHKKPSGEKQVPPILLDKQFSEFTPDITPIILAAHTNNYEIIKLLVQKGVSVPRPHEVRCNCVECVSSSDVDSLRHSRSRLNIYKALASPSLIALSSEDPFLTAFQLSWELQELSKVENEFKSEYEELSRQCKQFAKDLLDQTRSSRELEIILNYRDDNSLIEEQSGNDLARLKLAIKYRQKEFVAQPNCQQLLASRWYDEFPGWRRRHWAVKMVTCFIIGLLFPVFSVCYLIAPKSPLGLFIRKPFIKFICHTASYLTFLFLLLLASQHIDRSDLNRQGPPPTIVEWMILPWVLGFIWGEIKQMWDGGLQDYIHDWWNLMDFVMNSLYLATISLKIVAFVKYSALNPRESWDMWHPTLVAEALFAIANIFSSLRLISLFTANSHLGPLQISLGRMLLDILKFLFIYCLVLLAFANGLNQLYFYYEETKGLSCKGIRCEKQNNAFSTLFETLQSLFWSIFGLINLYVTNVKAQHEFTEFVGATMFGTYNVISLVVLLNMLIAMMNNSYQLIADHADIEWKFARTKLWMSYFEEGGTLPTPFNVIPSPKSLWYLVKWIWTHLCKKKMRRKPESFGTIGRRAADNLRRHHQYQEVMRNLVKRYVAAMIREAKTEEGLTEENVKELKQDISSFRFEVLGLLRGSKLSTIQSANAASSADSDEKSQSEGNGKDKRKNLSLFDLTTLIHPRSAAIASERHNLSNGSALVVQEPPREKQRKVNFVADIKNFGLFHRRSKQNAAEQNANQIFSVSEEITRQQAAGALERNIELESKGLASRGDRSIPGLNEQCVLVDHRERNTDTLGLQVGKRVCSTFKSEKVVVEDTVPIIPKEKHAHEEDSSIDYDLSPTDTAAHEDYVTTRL
TRPC4 block: TRPC4 (mouse) channel inhibition | B-score at 10 µM | Q9QUQ5 | AID 2247 | 300,000 compounds, 0.39% hits | HEK293 TRPC4beta/mu-opioid, DAMGO-evoked Fluo4 calcium flux; active compounds read low;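 active means B-score over 3 SD under the library average, no early fluorescence shift, positive overall ratio signal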
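Assay system – HEK293 line stably carrying TRPC4beta and mu-opioid receptor · Doses – single dose · Detection – Fluo4 calcium-dye fluorescence, kinetic read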
TRPC6 activator: mouse TRPC6 channel activation; HEK293-TRPC6 membrane potential dye fluorescence; active compounds read high; B-score at 10 µM; 310,000 compounds, 0.13% hits; AID 2550;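 active means B-score of the integrated fluorescence ratio above library mean plus 3 SD, and starting fluorescence ratio within library mean plus 5 SD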;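 further: higher score means more depolarization so channel activation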
TRPC6 inh: mouse TRPC6 channel inhibition; Q61143; HEK293-TRPC6, membrane potential dye, ACh-evoked depolarization; active compounds read low; B-score at 10 µM; 310,000 compounds, 1.1% hits;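 active means B-score under library mean minus 3 SD, initial fluorescence not abnormally high, positive integrated signal ratio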;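 further: B-score derived from integrated fluorescence ratio over the kinetic read; more negative B-score means stronger inhibition of depolarization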
TRPC4 act: TRPC4 (mouse) channel activation; Q9QUQ5; HEK293 TRPC4beta/mu-opioid, Fluo4 calcium fluorescence; active compounds read high; B-score at 10 µM; 310,000 compounds, 0.49% hits;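 active means B-score above 5 SD of library B-scores, and initial fluorescence ratio not above library mean plus 5 SD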;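 further: positive B-score marks a calcium rise read as TRPC4 activation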
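Test system: HEK293 cells stably co-expressing mouse TRPC4beta and mu-opioid receptor | Schedule: Fluo4 dye loading 45 min at room temperature, 110 s recording | Measured by: Kinetic Fluo4 calcium fluorescence, 5 s baseline at 1 Hz | Evaluation: B score of integrated ratio | Controls: Buffer (low) and maximal DAMGO (high)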
TRPC4 spec 2: second selectivity test of TRPC6 inhibitors: effect on mouse TRPC4. inhibition, % at 10 µM. HEK293 TRPC4/MOR, membrane potential dye fluorescence; channel activated by saturating DAMGO dose. 920 compounds, 42% hits. shares compounds with TRPC6 inh;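 active means compounds whose fluorescence signal differed from control wells by over 3 SD, either direction, in both duplicate plates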
TRPC4 spec: tests whether TRPC6 inhibitors also affect mouse TRPC4; AID 2777; 920 compounds, 61% hits; HEK293 TRPC4/mu-opioid, membrane potential fluorescence; shares compounds with TRPC6 inh; activity change, negative = inhibition, % at 10 µM;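 active means rise or fall in signal beyond 3 SD of buffer-only wells in both replicate plates, either sign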;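 further: integrated kinetic ratio of fluorescence range over baseline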
HEK293 MPD ctr 2-1: parental HEK293 nonspecific activity of TRPC6 inhibitors, second screen; shares compounds with TRPC6 inh; parental HEK293 membrane potential dye fluorescence; maximal acetylcholine challenge after compound addition; signal change vs control, % at 10 µM; 920 compounds, 31% hits; AID 2779;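 active means membrane potential signal moving either way by over 3 SD of the maximum-effect control, in both duplicate plates, meaning non-specific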
HEK293 MPD ctr-1: counter-screen for TRPC6 inhibitors: effect in parental HEK293 cells. AID 2780. parental HEK293 membrane potential dye fluorescence. membrane potential signal change, % at 10 µM. shares compounds with TRPC6 inh. 920 compounds, 60% hits;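 active means membrane potential signal shifting up or down by more than 3 SD of buffer-only wells, on both duplicate plates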
HEK293 MPD ctr-2: checks TRPC6 modulator effects in parental HEK293 cells. shares compounds with TRPC6 inh. membrane potential dye fluorescence. membrane potential signal change, % at 10 µM. 2,400 compounds, 51% hits;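 active means membrane potential signal moves up or down beyond 5 SD from buffer-only wells, on both duplicate plates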
HEK293 MPD ctr 2-2: second counter-screen for TRPC6 modulators: effect in parental HEK293 cells; AID 488926; inhibition, % at 10 µM; membrane potential dye fluorescence; after compound, maximal acetylcholine stimulation; 2,400 compounds, 14% hits; shares compounds with TRPC6 inh;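 active means membrane potential signal drops by more than 5 SD from the mean control signal, in both duplicate plates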
TRPC4/MOR mod: selectivity of TRPC6 modulators against mouse TRPC4; percent change from control (negative = decrease, positive = increase), % at 10 µM; shares compounds with TRPC6 inh; 2,400 compounds, 69% hits; HEK293 TRPC4/mu-opioid, membrane potential fluorescence;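 active means membrane potential signal moved up or down beyond 5 SD of buffer control wells, in both duplicate plates, actives on both sides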
TRPC4/MOR inh 2: second selectivity test of TRPC6 modulators against mouse TRPC4 | AID 488928 | HEK293 TRPC4/mu-opioid, membrane potential dye fluorescence; stimulated with maximal-effect DAMGO | shares compounds with TRPC6 inh | inhibition, % at 10 µM | 2,400 compounds, 55% hits;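 active means drop in membrane potential signal beyond 5 SD of the control wells in both duplicate plates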;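 further: TRPC4 counter screen for TRPC6 hits run under conditions tuned for TRPC6 not TRPC4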
TRPC6 inh conf: confirmation of mouse TRPC6 inhibitors | shares compounds with TRPC6 inh | 3,300 compounds, 43% hits | AID 488960 | HEK293-TRPC6, membrane potential dye, ACh-evoked depolarization | inhibition, % at 10 µM;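 active means fluorescence ratio falls more than 5 SD below the full-stimulation control mean, in both duplicate runs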;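 further: integrated fluorescence ratio of peak minus minimum over baseline after agonist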
TRPC6 act conf: confirmation of mouse TRPC6 activators | 2,800 compounds, 11% hits | HEK293-TRPC6 membrane potential dye fluorescence, FDSS | activation, % at 10 µM | shares compounds with TRPC6 inh;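 active means ratio signal rise beyond 5 SD above unstimulated control wells' mean, seen in both duplicate runs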
Hits are given with their value. An excerpt weighted towards active compounds, which were near 2.3% of everything screened.

What do the screens show for `CCn1c(CNC(=O)c2cccs2)n[nH]c1=S`?
TRPC4 potent: inactive; TRPC4 block: inactive; TRPC6 activator: inactive; TRPC6 inh: inactive; TRPC4 act: inactive

What do the screens show for `COC(=O)c1ccccc1NC(=O)CN1CCC(C)CC1`?
TRPC4 potent: inactive; TRPC4 block: inactive; TRPC6 activator: inactive; TRPC6 inh: -5.08; TRPC4 act: inactive; HEK293 MPD ctr-2: inactive; HEK293 MPD ctr 2-2: inactive; TRPC4/MOR mod: 19.5%; TRPC4/MOR inh 2: inactive; TRPC6 inh conf: 39.0%

Results for Oc1ccccc1-c1nc(NCc2ccco2)c2ccccc2n1 ?
TRPC4 potent: inactive; TRPC4 block: inactive; TRPC6 activator: inactive; TRPC6 inh: inactive; TRPC4 act: inactive

What do the screens show for `CC(=O)N(c1ccccc1)c1nc(/C=C/C(=O)Nc2c(C)cc(C)cc2C)cs1`?
TRPC4 potent: inactive; TRPC4 block: inactive; TRPC6 activator: inactive; TRPC6 inh: inactive; TRPC4 act: inactive

Results for CC(C)(C)SCCNC(=O)COc1ccc(Cl)cc1 ?
TRPC4 potent: inactive; TRPC4 block: inactive; TRPC6 activator: inactive; TRPC6 inh: -5.3; TRPC4 act: inactive; HEK293 MPD ctr-2: inactive; HEK293 MPD ctr 2-2: inactive; TRPC4/MOR mod: inactive; TRPC4/MOR inh 2: inactive; TRPC6 inh conf: inactive

Results for COc1ccc(OC)c(S(=O)(=O)N2CCN(C34CC5CC(CC(C5)C3)C4)CC2)c1 ?
TRPC4 potent: inactive; TRPC4 block: inactive; TRPC6 activator: inactive; TRPC6 inh: inactive; TRPC4 act: inactive

Results for CC(C)(C)SC(=O)C[C@@H]1NS(=O)(=O)OC2CCCCC21 (some centres undefined) ?
TRPC4 potent: inactive; TRPC4 block: inactive; TRPC6 activator: inactive; TRPC6 inh: inactive; TRPC4 act: inactive

What do the screens show for `CCOc1cccc2sc(N(CCCN(C)C)C(=O)c3ccc(S(=O)(=O)N(C)CC4CCCO4)cc3)nc12` (centres undefined)?
TRPC4 potent: inactive; TRPC4 block: inactive; TRPC6 activator: inactive; TRPC6 inh: -7.42; TRPC4 act: inactive; TRPC4 spec 2: 47.5%; TRPC4 spec: -13.9%; HEK293 MPD ctr 2-1: inactive; HEK293 MPD ctr-1: inactive; TRPC6 inh conf: inactive; TRPC6 act conf: inactive

How did CC1=NN(C(N)=S)C(=O)C1N=Nc1cccc([N+](=O)[O-])c1 (centres undefined) do in these assays?
TRPC4 potent: inactive; TRPC4 block: inactive; TRPC6 activator: inactive; TRPC6 inh: -5.3; TRPC4 act: inactive; HEK293 MPD ctr-2: inactive; HEK293 MPD ctr 2-2: inactive; TRPC4/MOR mod: inactive; TRPC4/MOR inh 2: inactive; TRPC6 inh conf: inactive; TRPC6 act conf: inactive

Results for C(#CCN1CCCC1)CC(c1ccccc1)c1ccccc1 ?
TRPC4 potent: inactive; TRPC4 block: inactive; TRPC6 activator: inactive; TRPC6 inh: -8.55; TRPC4 act: inactive; TRPC4 spec 2: 66.5%; TRPC4 spec: 13.7%; HEK293 MPD ctr 2-1: inactive; HEK293 MPD ctr-1: 14.5%; TRPC6 inh conf: inactive

What do the screens show for `CCCCNC(=O)C1CCC(CNS(=O)(=O)c2ccc(C)cc2)CC1` (centres undefined)?
TRPC4 potent: inactive; TRPC4 block: inactive; TRPC6 activator: inactive; TRPC6 inh: inactive; TRPC4 act: inactive

What do the screens show for `CN(C)CCCN(C(=O)CCc1ccccc1)c1nc2ccc(Br)cc2s1`?
TRPC4 potent: inactive; TRPC4 block: inactive; TRPC6 activator: inactive; TRPC6 inh: inactive; TRPC4 act: inactive

What do the screens show for `COC(=O)COc1ccc(C(C2C(=O)CC(C)(C)CC2=O)C2C(=O)CC(C)(C)CC2=O)cc1`?
TRPC4 potent: inactive; TRPC4 block: inactive; TRPC6 activator: inactive; TRPC6 inh: inactive; TRPC4 act: inactive

How did COC(=O)COc1ccc(S(=O)(=O)N2CCCCC2)cc1[N+](=O)[O-] do in these assays?
TRPC4 potent: inactive; TRPC4 block: inactive; TRPC6 activator: inactive; TRPC6 inh: -5.31; TRPC4 act: inactive; HEK293 MPD ctr-2: inactive; HEK293 MPD ctr 2-2: inactive; TRPC4/MOR mod: inactive; TRPC4/MOR inh 2: 44.0%; TRPC6 inh conf: inactive; TRPC6 act conf: inactive

What do the screens show for `O=C(NCc1cn(-c2ccccc2)nc1-c1ccccc1)c1cccc([N+](=O)[O-])c1`?
TRPC4 potent: inactive; TRPC4 block: inactive; TRPC6 activator: inactive; TRPC6 inh: inactive; TRPC4 act: inactive

How did c1ccc(Oc2cccc(OCCCCN3CCCC3)c2)cc1 do in these assays?
TRPC4 potent: inactive; TRPC4 block: inactive; TRPC6 activator: inactive; TRPC6 inh: -8.57; TRPC4 act: inactive; TRPC4 spec 2: inactive; TRPC4 spec: 5.8%; HEK293 MPD ctr 2-1: 262.5%; HEK293 MPD ctr-1: 5.1%; TRPC6 inh conf: inactive

What do the screens show for `O=C(Nc1ccc(-n2cnnn2)cc1)c1cn2ccccc2n1`?
TRPC4 potent: inactive; TRPC4 block: inactive; TRPC6 activator: inactive; TRPC6 inh: -5.1; TRPC4 act: inactive; HEK293 MPD ctr-2: inactive; HEK293 MPD ctr 2-2: inactive; TRPC4/MOR mod: inactive; TRPC4/MOR inh 2: inactive; TRPC6 inh conf: inactive; TRPC6 act conf: inactive
